ChEMBL document CHEMBL3244180, “Synthesis of branched-chain apiosylpyrimidines and their inhibition of lymphocyte proliferation” (1978)
Activity calls are given as the source filed them. The rule behind the calls is not given here.

Key:
[1] = Immunosuppressive activity against PHA-stimulated proliferation in rat T-lymphocytes assessed as cell viability at 1 uM […] by [3H]thymidine incorporation method relative to control; type: functional; details: read-out: Activity
[2] = Immunosuppressive activity against PHA-stimulated proliferation in rat T-lymphocytes assessed as cell viability at 100 uM after 6 days by [3H]thymidine incorporation method relative to control; type: functional; details: read-out: Activity
Summary of the method: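 Rat lymphocytes incubated 6 days at 37 °C with 100 μM compound; result expressed as percentage of viable lymphocytes.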

T-cell = test: Immunosuppressive activity against PHA-stimulated proliferation in rat T-lymphocytes assessed as cell viability at 0.01 to 0.1 uM […] by [3H]thymidine incorporation method relative to control; type: functional, cell-based
[3] = Growth inhibition of human MGL8 cells at 500 uM after 48 hrs relative to control; type: functional; details: MGL8, 48 h, read-out: GI
Summary of the method: (§1)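 MGL-8 lymphoblasts seeded at 22 × 10⁴ cells/mL in stationary suspension in RPMI 1640 with 10% fetal calf serum, penicillin and streptomycin; 48 h at 37 °C; cells counted by Coulter counter; growth expressed as % of untreated control; significance tested (p < 0.01).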

MGL8 = test: Growth inhibition of human MGL8 cells at 5 uM after 48 hrs; type: functional, cell-based; summary of the method: as §1
Human alphaherpesvirus 2 = test: Antiviral activity against HSV2 infected in BHK cells assessed as reduction of viral plaque at 4 uM after 24 hrs; type: functional
Summary of the method: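 BHK confluent monolayers in 24-well trays; supernatant removed and 50 μL virus dilution added per well; 2 h at 37 °C, 5% CO2, 100% humidity with intermittent agitation. Eagle's medium containing tryptose phosphate broth and calf serum then added; viral plaques counted after 24 h.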

[4] = Growth inhibition of human MGL8 cells at 50 uM after 48 hrs relative to control; type: functional; details: MGL8, 48 h, read-out: GI; summary of the method: as §1
Neurospora crassa = test: Antifungal activity against Neurospora crassa at 1 mg/ml; type: functional, organism-based
Summary of the method: (§2)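 Organisms grown on agar plates at 37 °C. Compound dissolved at 1 mg/mL in methanol, applied to a 2-cm disk, and the disk placed on agar streaked with the organism.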

Proteus vulgaris = test: Antibacterial activity against Proteus vulgaris at 1 mg/ml; type: functional, organism-based; summary of the method: as §2
Pseudomonas aeruginosa = test: Antibacterial activity against Pseudomonas aeruginosa at 1 mg/ml; type: functional, organism-based; summary of the method: as §2
Escherichia coli = test: Antibacterial activity against Escherichia coli at 1 mg/ml; type: functional, organism-based; summary of the method: as §2
[5] = test system: Saccharomyces pastorianus; test: Antifungal activity against Saccharomyces pastorianus at 1 mg/ml; type: functional, organism-based; summary of the method: as §2
Staphylococcus aureus = test: Antibacterial activity against Staphylococcus aureus at 1 mg/ml; type: functional, organism-based; summary of the method: as §2
Bacillus subtilis = test: Antibacterial activity against Bacillus subtilis at 1 mg/ml; type: functional, organism-based; summary of the method: as §2
Ralstonia solanacearum = test: Antibacterial activity against Pseudomonas solanacearum at 1 mg/ml; type: functional, organism-based
Summary of the method: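 Agar disk diffusion: test compound at 1 mg/mL in methanol, applied to a 2-cm disk laid on agar plates streaked with the organism.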

[6] = test system: Salmonella enterica subsp. enterica serovar Gallinarum; test: Antibacterial activity against Salmonella gallinarum at 1 mg/ml; type: functional, organism-based; summary of the method: as §2
Candida albicans = test: Antifungal activity against Candida albicans at 1 mg/ml; type: functional, organism-based; summary of the method: as §2
Serratia marcescens = test: Antibacterial activity against Serratia marcescens at 1 mg/ml; type: functional, organism-based; summary of the method: as §2
Micrococcus luteus = test: Antibacterial activity against Sarcina lutea at 1 mg/ml; type: functional, organism-based; summary of the method: as §2

SMILES | thymidine incorporation of control at 1 µM [1] [%] | viability at 100 µM [2] [%] | Activity (T-cell) | inhibition of growth at 500 µM [3] [%] | growth inhibition (GI) (MGL8) | Activity (Human alphaherpesvirus 2) | inhibition of growth at 50 µM [4] [%] | Activity (Neurospora crassa) | Activity (Proteus vulgaris) | Activity (Pseudomonas aeruginosa) | Activity (Escherichia coli) | Activity [5] | Activity (Staphylococcus aureus) | Activity (Bacillus subtilis) | Activity (Ralstonia solanacearum) | Activity [6] | Activity (Candida albicans) | Activity (Serratia marcescens) | Activity (Micrococcus luteus)
Nc1ccn([C@@H]2O[C@H](CO)[C@@H](O)[C@@H]2O)c(=O)n1 [CYTARABINE] | 18 | 76 | inactive |  |  |  |  |  |  |  |  |  |  |  |  |  |  |  | 
NC(=O)c1ncn([C@@H]2O[C@H](CO)[C@@H](O)[C@H]2O)n1 [RIBAVIRIN] | 127 |  |  |  |  |  |  |  |  |  |  |  |  |  |  |  |  |  | 
O=c1[nH]c(=O)n([C@@H]2OC[C@@](O)(CO)[C@H]2O)cc1I |  |  |  | 6 | inactive | inactive | 24 |  |  |  |  |  |  |  |  |  |  |  | 
O=c1ccn([C@@H]2OC[C@@](O)(CO)[C@H]2O)c(=O)[nH]1 | 16 | 90 | inactive | 72 | inactive | inactive | 100 | inactive | inactive | inactive | inactive | inactive | inactive | inactive | inactive | inactive | inactive | inactive | inactive
Cc1cn([C@@H]2OC[C@@](O)(CO)[C@H]2O)c(=O)[nH]c1=O | 56 | 89 | inactive | 83 | inactive | inactive | 95 | inactive | inactive | inactive | inactive | inactive | inactive | inactive | inactive | inactive | inactive | inactive | inactive
Nc1ncnc2c1ncn2[C@@H]1OC[C@](O)(CO)[C@H]1O | 159 | 91 | inactive |  |  |  |  |  |  |  |  |  |  |  |  |  |  |  | 
Nc1ncnc2c1ncn2[C@@H]1OC[C@@](O)(CO)[C@H]1O | 14 | 85 |  |  |  | 42% |  |  |  |  |  |  |  |  |  |  |  |  | 
O=c1[nH]c(=O)n([C@@H]2O[C@H](CO)[C@@H](O)[C@H]2O)cc1I |  |  |  | 9 | inactive |  | 32 |  |  |  |  |  |  |  |  |  |  |  | 
Nc1ncnc2c1ncn2[C@@H]1O[C@H](CO)[C@@H](O)[C@@H]1O [VIDARABINE] | 71 | 94 |  |  |  |  |  |  |  |  |  |  |  |  |  |  |  |  | 
CC(=O)O[C@H]1[C@H](n2cc(Br)c(=O)[nH]c2=O)OC[C@@]12COC(=O)O2 |  |  |  |  |  |  |  | inactive | inactive | inactive | inactive | inactive | inactive | inactive | inactive | inactive | inactive | inactive | inactive
CC(=O)O[C@H]1[C@H](n2cc(I)c(=O)[nH]c2=O)OC[C@@]12COC(=O)O2 |  |  |  |  |  |  |  | inactive | inactive | inactive | inactive | inactive | inactive | inactive | inactive | inactive | inactive | inactive | inactive
O=c1[nH]c(=O)n([C@@H]2OC[C@@](O)(CO)[C@H]2O)cc1Br |  |  |  | 13 | inactive | inactive | 52 |  |  |  |  |  |  |  |  |  |  |  | 
O=c1[nH]c(=O)n([C@@H]2O[C@H](CO)[C@@H](O)[C@H]2O)cc1Br |  |  |  | 11 | inactive |  | 40 |  |  |  |  |  |  |  |  |  |  |  | 
